The source made the active and inactive calls. The calls are words filed in the database; no cut-off is given here.
Legend:
[1] = target: microRNA 21; assay: Inhibition of miR-21 RNA in human A498 cells assessed as potentiation of topotecan-induced cytotoxicity by measuring topotecan IC50 at 10 uM after 72 hrs by XTT assay (reference value: 1 uM); assay type: cell-based
In short: (§1)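 The chemotherapeutic agent (topotecan) was titrated while the miR-21 inhibitor was held at a fixed concentration, 0.1% DMSO final, in triplicate. Cells were seeded at 500 per well and treated after overnight attachment. After 72 h, XTT was read at 450 nm (630 nm background) at start and after 4 h. Signal normalized to DMSO; IC50 from variable-slope sigmoidal fit.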

[2] = target: microRNA 21; assay: Inhibition of miR-21 RNA in human HeLa cells harboring miR-21 binding sequence in 3'-UTR of firefly luciferase gene assessed as increase in luciferase expression incubated for 48 hrs by Bright-Glo luciferase reporter gene assay; assay type: cell-based
In short: (§2)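 HeLa-miR21-Luc stable line (miR-21 site in the firefly luciferase 3′-UTR), 1000 cells per well. Compound or DMSO (0.1% final) added after overnight attachment, in triplicate, for 48 h. Bright-Glo luminescence was normalized to XTT viability (450 nm) and expressed as fold change relative to DMSO. At least three independent experiments.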

[3] = test system: microRNA 21; assay: Inhibition of miR-21 RNA in human HeLa cells harboring miR-21 binding sequence in 3'-UTR of firefly luciferase gene assessed as increase in luciferase expression incubated for 48 hrs by Bright-Glo luciferase reporter gene assay relative to control; assay type: cell-based; in short: as §2
[4] = Inhibition of miR-125b RNA (unknown origin) transfected in human PC3 cells at 10 uM after 48 hrs by Bright-Glo luciferase reporter gene assay; assay type: cell-based
[5] = test system: microRNA 21; assay: Inhibition of miR-21 RNA in human A498 cells assessed as potentiation of topotecan-induced cytotoxicity by measuring reduction in topotecan IC50 at 10 uM after 72 hrs by XTT assay relative to topotecan alone; assay type: cell-based; in short: as §1
[6] = Inhibition of miR-122 RNA (unknown origin) transfected in human Huh7-psiCHECK-miR122 cells at 10 uM incubated for 48 hrs by Bright-Glo luciferase reporter gene assay
[7] = test system: A498; assay: Induction of apoptosis in human A498 cells assessed as increase in caspase-3/7 activity at 10 uM after 24 hrs by Caspase-Glo 3/7 assay relative to control; assay type: functional
In short: (§3)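 A498 cells, 10,000 per well, treated after overnight attachment for 24 h with DMSO (0.1%), 400 nM topotecan, 10 μM inhibitor, or topotecan plus inhibitor at those levels. Caspase-3/7 activity read by Caspase-Glo 3/7 luminescence and normalized to DMSO. At least three independent experiments; unpaired t test.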

[8] = test system: microRNA 21; assay: Inhibition of miR-21 RNA in human A498 cells assessed as potentiation of topotecan-induced apoptosis by measuring increase in caspase-3/7 activity at 10 uM after 24 hrs by Caspase-Glo 3/7 assay relative to topotecan alone; assay type: cell-based; in short: as §3
[9] = test system: NIH3T3; assay: Cytotoxicity against mouse NIH/3T3 cells up to 100 uM after 72 hrs by XTT assay; assay type: cell-based; details: nih3t3, 72 h
In short: (§4)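 Cells seeded at 500 per well, incubated overnight, then exposed to increasing compound concentrations (0.1% DMSO final, DMSO control) in triplicate for 72 h. Activated XTT added; absorbance read at 450 nm with 630 nm background at start and after 4 h at 37 °C, 5% CO2. Change normalized to DMSO as % viability; IC50 from variable-slope sigmoidal fit; three independent measurements.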

[10] = test system: HCT-116; assay: Cytotoxicity against human HCT116 cells after 72 hrs by XTT assay; assay type: functional, cell-based; details: HCT-116, 72 h; in short: as §4
[11] = test system: NIH3T3; assay: Potentiation of topotecan-induced cytotoxicity in mouse NIH/3T3 cells at 1 to 10 uM after 72 hrs by XTT assay; assay type: cell-based; details: nih3t3, 72 h; in short: as §1
[12] = Inhibition of miR-221 RNA (unknown origin) transfected in human PC3 cells at 10 uM after 48 hrs by Bright-Glo luciferase reporter gene assay; assay type: cell-based

EC50 [2]: 5.3 µM | inhibition [6]: inactive
Compound: C#CCOc1ccc(-c2noc(-c3nnn(-c4cccc(/C(C)=N/O)c4)c3N)n2)cc1
IC50 [1]: 0.09 µM | inhibition [2]: Dose-dependent effect | fold change (FC) [3]: 12.2 | inhibition [4]: inactive | fold change (FC) [5]: 11 | Activity [7]: 20% | fold change (FC) [8]: 1.6 | Activity [9]: Non-Toxic | IC50 [10]: 5.9 µM | Activity [11]: Non-Toxic | inhibition [12]: inactive

Reference: ChEMBL document CHEMBL4251758, “Small Molecule Inhibition of MicroRNA miR-21 Rescues Chemosensitivity of Renal-Cell Carcinoma to Topotecan” (J Med Chem, 2018)
